Measurements: ChEMBL document CHEMBL1157301, “N-Methyl-4-hydroxy-2-pyridinone analogues from Fusarium oxysporum” (J Nat Prod, 2006)
In brackets after ≈: the same amount, converted by molar mass. Activity calls are given as the source filed them. The calls are words filed in the database; no cut-off is given here.

Experiments:
Format in all cases: functional, organism-based
Aspergillus flavus = experiment: Antifungal activity against Aspergillus flavus up to 1 mg/mL by disk assay
Procedure, shortened: (§1)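 Disk diffusion assay run as described by Alam et al., with captan as positive control; compounds tested up to 1mg/mL.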

[1] = tested on: Mycobacterium intracellulare; experiment: Antimycobacterial activity against Mycobacterium intracellular ATCC 23068 at 37 degC after 68 to 72 hrs
Procedure, shortened: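 Modified Franzblau microdilution. Samples in DMSO, serially diluted in 20% DMSO/saline, tested in duplicate. Inoculum in Middlebrook 7H9 broth with OADC and 5% Alamar Blue, pH 7.3. Incubated at 37 °C, 10% CO2, 68–72 h. Fluorescence read at 544ex/590em before and after incubation. IC50 from percent growth versus concentration; MIC is the lowest concentration with no detectable growth. Ciprofloxacin control.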

Candida albicans [2] = experiment: Antifungal activity against Candida albicans ATCC 90028 at 37 degC after 18 to 24 hrs
Aspergillus fumigatus = experiment: Antifungal activity against Aspergillus fumigatus ATCC 90906 at 30 degC after 68 to 72 hrs
Fusarium verticillioides = experiment: Antifungal activity against Fusarium verticillioides up to 1 mg/mL by disk assay; procedure, shortened: as §1
Cryptococcus neoformans = experiment: Antifungal activity against Cryptococcus neoformans ATCC 90113 at 30 degC after 68 to 72 hrs
Candida albicans [3] = experiment: Antifungal activity against Candida albicans ATCC 90028 up to 50 ug/mL after 18 to 24 hrs at 37 degC

Compound	Activity (Aspergillus flavus)	Activity [1]	Activity (Candida albicans [2])	Activity (Aspergillus fumigatus)	Activity (Fusarium verticillioides)	Activity (Cryptococcus neoformans)	IC50 (Aspergillus fumigatus) [µg/mL]	further results
CCC(C)CC(C)/C=C(\C)[C@@H]1O[C@H](c2c(O)c(-c3ccc(O)cc3)c[nH]c2=O)CC[C@H]1C (stereo not given in full)	inactive	inactive	inactive	inactive	inactive	inactive	–	–
CCC(C)CC(C)/C=C(\C)C1OC(c2c(O)c([C@]3(O)CCC(=O)C[C@@H]3O)cn(C)c2=O)CC[C@@H]1C (stereo not given in full)	inactive	–	–	–	inactive	–	2 (≈ 4.08 µM)	IC50 (Cryptococcus neoformans): 35 µg/mL (≈ 71.5 µM); Activity (Candida albicans [3]): inactive
CCC(C)CC(C)/C=C(\C)[C@@H]1O[C@H](c2c(O)c(-c3ccc(O)cc3)cn(C)c2=O)CC[C@H]1C (stereo not given in full)	inactive	inactive	inactive	inactive	inactive	inactive	–	–
CCC(C)CC(C)/C=C(\C)[C@@H]1O[C@H](c2c(O)c([C@@]3(O)CCC(=O)C[C@H]3O)cn(C)c2=O)CC[C@H]1C (stereo not given in full)	inactive	–	–	–	inactive	–	35 (≈ 71.5 µM)	–
CCC(C)CC(C)/C=C(\C)[C@@H]1O[C@H](c2c(O)c([C@@]3(O)CCC(OC)(OC)C[C@@H]3O)cn(C)c2=O)CC[C@H]1C (stereo not given in full)	inactive	inactive	inactive	inactive	inactive	inactive	–	–
C[C@@H]1[C@H](O)[C@@H](C)/C=C/C=C/C=C/C=C/C=C/C=C/C=C/[C@H](O[C@@H]2O[C@H](C)[C@@H](O)[C@H](N)[C@@H]2O)C[C@@H]2O[C@](O)(C[C@@H](O)C[C@@H](O)[C@H](O)CC[C@@H](O)C[C@@H](O)CC(=O)O[C@H]1C)C[C@H](O)[C@H]2C(=O)O [AMPHOTERICIN B]	–	–	–	–	–	–	0.91 (≈ 0.985 µM)	–
COC[C@H]1OC(=O)c2coc3c2[C@@]1(C)C1=C(C3=O)[C@@H]2CCC(=O)[C@@]2(C)C[C@H]1OC(C)=O [WORTMANNIN]	–	–	–	–	–	–	–	IC50 (Candida albicans [2]): 0.25 µg/mL (≈ 0.584 µM); MIC (Candida albicans [2]): 0.78 µg/mL (≈ 1.82 µM)
O=C(O)c1cn(C2CC2)c2cc(N3CCNCC3)c(F)cc2c1=O [CIPROFLOXACIN]	–	–	–	–	–	–	–	MIC [1]: 0.63 µg/mL (≈ 1.9 µM)
CC[C@H](C)[C@H]1C(=O)O[C@H](C(C)C)C(=O)N(C)[C@@H](C(C)C)C(=O)O[C@H](C(C)C)C(=O)N(C)[C@@H](C(C)C)C(=O)O[C@H](C(C)C)C(=O)N1C [ENNIATIN B1]	–	–	–	–	–	–	–	IC50 [1]: 15 µg/mL (≈ 22.9 µM); IC50 (Candida albicans [2]): 2 µg/mL (≈ 3.06 µM); MIC (Candida albicans [2]): 6.25 µg/mL (≈ 9.56 µM); IC50 (Cryptococcus neoformans): 9 µg/mL (≈ 13.8 µM); MIC (Cryptococcus neoformans): 25 µg/mL (≈ 38.2 µM)
